For nine compounds, Activity results are on record in ChEMBL document CHEMBL3853279, “Tadehaginosides A-J, Phenylpropanoid Glucosides from Tadehagi triquetrum, Enhance Glucose Uptake via the Upregulation of PPARγ and GLUT-4 in C2C12 Myotubes” (J Nat Prod, 2016).

In data set [1] the target is T1, Peroxisome proliferator-activated receptor gamma (Mus musculus) (UniProt P37238).
T1 sequence (whole entry): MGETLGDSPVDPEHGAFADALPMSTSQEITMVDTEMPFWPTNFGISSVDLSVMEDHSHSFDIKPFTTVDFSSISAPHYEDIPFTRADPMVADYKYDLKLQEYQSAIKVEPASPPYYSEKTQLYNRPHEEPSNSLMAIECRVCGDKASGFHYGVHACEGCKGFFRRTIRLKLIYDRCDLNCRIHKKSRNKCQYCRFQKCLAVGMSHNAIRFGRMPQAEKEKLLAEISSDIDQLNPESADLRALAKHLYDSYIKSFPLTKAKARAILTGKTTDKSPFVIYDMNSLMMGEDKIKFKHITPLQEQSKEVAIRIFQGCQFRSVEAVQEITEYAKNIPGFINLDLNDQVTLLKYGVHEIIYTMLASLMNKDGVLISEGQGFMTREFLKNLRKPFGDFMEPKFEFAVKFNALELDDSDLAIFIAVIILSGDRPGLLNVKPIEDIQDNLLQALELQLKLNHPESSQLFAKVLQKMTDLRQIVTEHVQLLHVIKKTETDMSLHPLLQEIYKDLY
Briefly: Transactivation of PPARgamma in mouse C2C12 cells assessed as increase in GLUT-4 mediated 2-NBDG uptake at 10 uM after 6 hrs by fluorescence assay. The class given is cell-based. In a few lines:
(§1)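 Uptake was run in C2C12 myotubes (4 days in DMEM/1% FBS) kept in serum-free DMEM. 2-NBDG 10 μM and compound (DMSO solution) were added together for the stated time. Medium was then discarded, and cells were washed twice with PBS and scraped in ice-cold PBS. Cell-associated 2-NBDG was read by fluorescence at Ex/Em 475/550 nm, under basal or insulin-stimulated conditions.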

The target in data set [2] is T1, Peroxisome proliferator-activated receptor gamma (Mus musculus). Briefly: Transactivation of PPARgamma in mouse C2C12 cells assessed as increase in GLUT-4 mediated 2-NBDG uptake at 10 uM after 2 to 8 hrs by fluorescence assay. The class given is cell-based. In a few lines: as §1
Data set [3] shares this target. Briefly: Transactivation of PPARgamma in mouse C2C12 cells assessed as increase in GLUT-4 mediated 2-NBDG uptake at 4 hrs by fluorescence assay. The class given is cell-based. The essentials:
as §1

Data set [4] shares this target. Briefly: Transactivation of PPARgamma in mouse C2C12 cells assessed as increase in GLUT-4 mediated 2-NBDG uptake at 5 to 20 uM at 4 hrs by fluorescence assay. The class given is cell-based. In a few lines:
as §1

For data set [5] the target is unchanged. Briefly: Transactivation of PPARgamma in mouse C2C12 cells at 1 to 10 uM after 24 hrs by DR-1 luciferase reporter gene assay. The class given is cell-based. The essentials: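 C2C12 myotubes were transiently co-transfected with a DR-1 luciferase reporter and a PPARγ expression vector. Six hours after transfection, the medium was replaced with fresh medium containing the agonist. Luciferase activity was measured 24 h later by kit assay.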
In general terms: A reporter such as luciferase makes a cellular process visible.

The target is the same in data set [6]. Briefly: Transactivation of PPARgamma in mouse C2C12 cells assessed as increase in GLUT-4 levels in at 1 to 10 uM after 6 hrs by ELISA. The class given is cell-based. In a few lines: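 Myotubes were differentiated from C2C12 myoblasts over 4 days in DMEM plus 1% FBS, then treated 6 h in serum-free DMEM at 1 and 10 μM, with rosiglitazone 10 μM as reference. Cells were PBS-washed and lysed, and lysates were spun 20 min at 13000g, 4 °C. GLUT-4 in the supernatant was quantified by mouse GLUT-4 ELISA.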
A general note: ELISA stands for enzyme-linked immunosorbent assay.

The species entered for data set [7] is Mus musculus. Briefly: Cytotoxicity against mouse C2C12 cells assessed as cell viability at 1 to 20 uM after 4 hrs by MTT assay. The class given is toxicity, cell-based. Particulars: c2c12, 4 h. In a few lines: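 C2C12 myoblasts differentiated to myotubes in DMEM with 1% FBS, changed daily for 4 days, then seeded in 96-well plates. Cells were exposed to test compound for 4 h, with digitonin 100 μg/mL as positive control. MTT reagent was added, then DMSO, and absorbance was read at 565 nm as viability.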
(In general: Tetrazolium dyes change colour on reduction, which living cells bring about.)

Data set [8] addresses T1, Peroxisome proliferator-activated receptor gamma (Mus musculus). Briefly: Transactivation of PPARgamma in mouse C2C12 cells assessed as increase in GLUT-4 mediated insulin-induced 2-NBDG uptake at 4 hrs by fluorescence assay. The class given is cell-based. In a few lines: as §1

Calls of active or inactive are those of the source. The rule behind the calls is not given here.

On to `O=C(/C=C/c1ccc(O)cc1)OC[C@H]1O[C@@H](Oc2cc(O)cc(O)c2)[C@H](O)[C@@H](O)[C@@H]1O`, for which, in data set [1], the result was Active.
For the compound `CC(=O)c1c(O)cc(O)cc1O[C@@H]1O[C@H](COC(=O)/C=C\c2ccc(O)cc2)[C@@H](O)[C@H](O)[C@H]1O`, the outcome in data set [1] was Active.
Consider `O=C(OC[C@H]1O[C@@H](Oc2cc(O)cc(O)c2)[C@H](O)[C@@H](O)[C@@H]1O)[C@H]1[C@H](C(=O)OC[C@H]2O[C@@H](Oc3cc(O)cc(O)c3)[C@H](O)[C@@H](O)[C@@H]2O)[C@H](c2ccc(O)cc2)[C@H]1c1ccc(O)cc1`, for which the outcome in data set [1] was Active.
As to `O=C(/C=C/c1ccc(O)cc1)O[C@H]1[C@H](Oc2cc(O)cc(O)c2)O[C@H](CO)[C@@H](O)[C@@H]1O`, the outcome in data set [1] was Active.
Still for that read-out and setting: the entry for `O=C(/C=C/c1ccc(O)cc1)O[C@@H]1[C@@H](O)[C@H](Oc2cc(O)cc(O)c2)O[C@H](CO)[C@H]1O` is “Active”.
As to `O=C(OC[C@H]1O[C@@H](Oc2cc(O)cc(O)c2)[C@H](O)[C@@H](O)[C@@H]1O)[C@H]1[C@H](c2ccc(O)cc2)[C@H](C(=O)OC[C@H]2O[C@@H](Oc3cc(O)cc(O)c3)[C@H](O)[C@@H](O)[C@@H]2O)[C@H]1c1ccc(O)cc1`, the result in data set [1], in data set [2], in data set [4], in data set [5] and in data set [6] was Active. For the same compound, the Activity result in data set [3] was “Dose-dependent effect”; in data set [7], “Non-Toxic”; in data set [8], “Dose-dependent effect”.
Turning to `CC(=O)c1c(O)cc(O)cc1O[C@@H]1O[C@H](COC(=O)/C=C/c2ccc(O)cc2)[C@@H](O)[C@H](O)[C@H]1O`, the outcome in data set [1] was Active.
With `O=C(/C=C\c1ccc(O)cc1)O[C@H]1[C@H](Oc2cc(O)cc(O)c2)O[C@H](CO)[C@@H](O)[C@@H]1O`, the result in data set [1] was Active.
Still for that read-out and setting: the value for `O=C(/C=C/c1ccc(O)cc1)O[C@H]1[C@H](O)[C@@H](O)[C@H](Oc2cc(O)cc(O)c2)O[C@@H]1CO` was “Active”.
